# ChEMBL document CHEMBL1158375, “Design and synthesis of new N-(fluorenyl-9-methoxycarbonyl) (Fmoc)-dipeptides as anti-inflammatory agents” (Eur J Med Chem, 2009)
# pIC50: −log10 of the molar value.
# Columns and labels:
# Conditions in all cases: Neutrophil
# [1] = Antiinflammatory activity in fMLP/cytochalasin B-stimulated human neutrophils assessed as inhibition of superoxide anion generation at 10 ug/ml after 5 mins; assay type: functional
# Method in brief: (§1)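 Donor neutrophils isolated by dextran sedimentation, Ficoll Hypaque and hypotonic lysis, kept in Ca2+-free HBSS pH 7.4 at 4 °C. Cells given 0.5 mg/mL ferricytochrome c and 1 mM Ca2+, 2 min at 37 °C, drug 5 min, CB 1 μg/mL 3 min, then 100 nM fMLP for 10 min. SOD-inhibitable cytochrome c reduction. IC50 or % inhibition at 10 μg/mL; mean ± S.E.M., n = 3-4.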
# [2] = Antiinflammatory activity in fMLP/cytochalasin B-stimulated human neutrophils assessed as inhibition of elastase release after 5 mins; assay type: functional, cell-based
# Method in brief: (§2)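 Neutrophils from healthy donor blood (dextran sedimentation, Ficoll Hypaque, hypotonic erythrocyte lysis; >98% viable), held in Ca2+-free HBSS pH 7.4 at 4 °C. 5 × 10⁵ cells/mL with 100 μM MeO-Suc-Ala-Ala-Pro-Val-p-nitroanilide, 2 min at 37 °C, drug 5 min, then 100 nM fMLP + 0.5 μg/mL CB. A405 followed continuously; percent of initial rate versus drug-free control. IC50 or % inhibition at 10 μg/mL; mean ± S.E.M., n = 3-4.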
# [3] = Antiinflammatory activity in fMLP/cytochalasin B-stimulated human neutrophils assessed as inhibition of elastase release at 10 ug/ml after 5 mins; assay type: functional; method in brief: as §2
# [4] = Antiinflammatory activity in fMLP/cytochalasin B-stimulated human neutrophils assessed as inhibition of superoxide anion generation after 5 mins; assay type: functional, cell-based; method in brief: as §1
pIC50 [2],pIC50 [4],SMILES,inhibition at 10 µg/mL [1] [%],inhibition at 10 µg/mL [3] [%]
4.89,,CC(=O)OC[C@@H](Cc1ccccc1)NC(=O)[C@H](Cc1ccccc1)NC(=O)OCC1c2ccccc2-c2ccccc21,31.3,
,,CC(=O)OC[C@@H](Cc1ccccc1)NC(=O)[C@H](Cc1cn(C(c2ccccc2)(c2ccccc2)c2ccccc2)cn1)NC(=O)OCC1c2ccccc2-c2ccccc21,6.6,-2.9
,,CC(C)[C@H](NC(=O)OCC1c2ccccc2-c2ccccc21)C(=O)O,29.4,14.5
,,CC(=O)OC[C@H](Cc1ccccc1)NC(=O)[C@H](Cc1ccc(O)cc1)NC(=O)OCC1c2ccccc2-c2ccccc21,-0.5,22.8
5.25,5.26,CC(C)(C)Oc1ccc(C[C@H](NC(=O)OCC2c3ccccc3-c3ccccc32)C(=O)O)cc1,,
5.43,,CC(=O)OC[C@@H](Cc1ccccc1)NC(=O)[C@@H](N)Cc1ccc(O)cc1,8,
,,CC(=O)OC[C@H](Cc1ccccc1)NC(=O)[C@H](Cc1ccccc1)NC(=O)OCc1ccccc1,39.3,27.2
5.19,,CC(=O)OC[C@@H](Cc1ccccc1)NC(=O)[C@H](Cc1ccc(O)cc1)NC(=O)OCC1c2ccccc2-c2ccccc21,8,
< 4.70,< 4.70,CC(=O)OC[C@H](Cc1ccccc1)NC(=O)[C@@H](N)Cc1ccccc1,,
,5.48,O=C(N[C@@H](Cc1c[nH]c2ccccc12)C(=O)O)OCC1c2ccccc2-c2ccccc21,,45.4
,,CC(=O)OC[C@H](Cc1ccccc1)NC(=O)[C@@H](N)Cc1ccc(O)cc1,-0.5,22.8
,,CC[C@H](C)[C@H](NC(=O)OCC1c2ccccc2-c2ccccc21)C(=O)N[C@H](COC(C)=O)Cc1ccccc1,2.2,25.8
6.10,,CC(=O)OC[C@H](Cc1ccccc1)NC(=O)[C@H](Cc1ccc(OC(C)(C)C)cc1)NC(=O)OCC1c2ccccc2-c2ccccc21,25.9,
,,CC(=O)OC[C@@H](Cc1ccccc1)NC(=O)[C@H](Cc1ccc(OC(C)(C)C)cc1)NC(=O)OCC1c2ccccc2-c2ccccc21,22.3,31.9
4.85,4.85,O=C(N[C@@H](Cc1ccccc1)C(=O)O)OCC1c2ccccc2-c2ccccc21,,
5.77,,CC(=O)OC[C@@H](Cc1ccccc1)NC(=O)[C@H](Cc1c[nH]c2ccccc12)NC(=O)OCC1c2ccccc2-c2ccccc21,18.6,
5.26,,CC(=O)OC[C@H](Cc1ccccc1)NC(=O)[C@H](Cc1c[nH]c2ccccc12)NC(=O)OCC1c2ccccc2-c2ccccc21,24.5,
,4.89,CC[C@H](C)[C@H](NC(=O)OCC1c2ccccc2-c2ccccc21)C(=O)O,,39.8
,,CC(=O)OC[C@H](Cc1ccccc1)NC(=O)[C@H](Cc1ccccc1)NC(=O)OC(C)(C)C,42.1,18.9
,,CC[C@H](C)[C@H](NC(=O)OCC1c2ccccc2-c2ccccc21)C(=O)N[C@@H](COC(C)=O)Cc1ccccc1,6,22.5
,,CC(=O)OC[C@@H](Cc1ccccc1)NC(=O)[C@@H](NC(=O)OCC1c2ccccc2-c2ccccc21)C(C)C,-2.3,34.6
5.54,5.62,O=C(N[C@@H](Cc1ccc(O)cc1)C(=O)O)OCC1c2ccccc2-c2ccccc21,,
,,CC(=O)OC[C@H](Cc1ccccc1)NC(=O)[C@H](Cc1cn(C(c2ccccc2)(c2ccccc2)c2ccccc2)cn1)NC(=O)OCC1c2ccccc2-c2ccccc21,9.5,32
4.84,,CC(=O)OC[C@@H](Cc1ccccc1)NC(=O)[C@H](Cc1ccc2ccccc2c1)NC(=O)OCC1c2ccccc2-c2ccccc21,2.1,
,,CC(=O)OC[C@@H](Cc1ccccc1)NC(=O)[C@H](Cc1ccccc1)NC(=O)OCc1ccccc1,40.9,35.4
,,CC(=O)OC[C@H](Cc1ccccc1)NC(=O)[C@H](Cc1ccccc1)NC(=O)OCC1c2ccccc2-c2ccccc21,2.8,39.5
,,CC(=O)OC[C@H](Cc1ccccc1)NC(=O)[C@@H](NC(=O)OCC1c2ccccc2-c2ccccc21)C(C)C,-6.3,27.7
,,CC(=O)OC[C@@H](Cc1ccccc1)NC(=O)[C@H](Cc1ccccc1)NC(=O)OC(C)(C)C,4.7,11
< 4.70,< 4.70,CC(=O)OC[C@@H](Cc1ccccc1)NC(=O)[C@@H](N)Cc1ccccc1,,
,,CC(=O)OC[C@H](Cc1ccccc1)NC(=O)[C@H](Cc1ccc2ccccc2c1)NC(=O)OCC1c2ccccc2-c2ccccc21,5,37.8

SMILES,pIC50 [2],pIC50 [4],inhibition at 10 µg/mL [1] [%],inhibition at 10 µg/mL [3] [%]
c1ccc2c(c1)[I+]c1ccccc1-2 [DIPHENYLENEIODONIUM],,6.15,,
